Reference: ChEMBL document CHEMBL1671856, “Chemical target validation studies of aminopeptidase in malaria parasites using alpha-aminoalkylphosphonate and phosphonopeptide inhibitors” (Antimicrob Agents Chemother, 2008)
pIC50, pKi: −log10 of the molar value.

How the values were obtained:
[1] = tested on: Plasmodium falciparum; experiment: Antimalarial activity against Plasmodium falciparum 3D7 infected in O-positive human erythrocytes after 72 hrs; assay type: functional, organism-based; details: 3D7, 72 h
Summary of the method: (§1)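 Asynchronous asexual blood-stage P. falciparum 3D7 were cultured in O+ erythrocytes and exposed to compounds for 72 h. Growth was read by the spectrophotometric parasite lactate dehydrogenase absorbance assay. IC50 values were determined graphically from dose-response curves.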

[2] = target: T1, Leucine aminopeptidase (Plasmodium falciparum 3D7) (UniProt Q8IL11); experiment: Inhibition of leucyl aminopeptidase activity in Plasmodium falciparum 3D7 at 10 uM using Leu-AMC as a substrate by spectrophotometer
T1 sequence (whole entry): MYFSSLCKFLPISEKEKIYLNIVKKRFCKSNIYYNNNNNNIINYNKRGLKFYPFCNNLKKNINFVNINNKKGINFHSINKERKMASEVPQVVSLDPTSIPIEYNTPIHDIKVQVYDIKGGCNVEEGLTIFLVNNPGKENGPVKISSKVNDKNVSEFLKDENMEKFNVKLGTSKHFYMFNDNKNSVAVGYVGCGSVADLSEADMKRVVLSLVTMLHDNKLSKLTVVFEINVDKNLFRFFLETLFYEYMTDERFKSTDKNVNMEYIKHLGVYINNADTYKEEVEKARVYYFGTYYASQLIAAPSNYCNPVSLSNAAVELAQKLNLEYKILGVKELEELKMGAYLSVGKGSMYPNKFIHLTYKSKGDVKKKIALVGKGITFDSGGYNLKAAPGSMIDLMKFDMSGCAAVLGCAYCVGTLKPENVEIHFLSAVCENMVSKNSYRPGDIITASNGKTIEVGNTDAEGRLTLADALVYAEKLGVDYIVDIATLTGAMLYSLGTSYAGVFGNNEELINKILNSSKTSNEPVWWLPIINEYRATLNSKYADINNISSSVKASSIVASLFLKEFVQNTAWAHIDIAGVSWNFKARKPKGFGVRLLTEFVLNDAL
Summary of the method: (§2)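 Cytosolic extract came from free parasites released from infected erythrocytes, then three freeze-thaw cycles and centrifugation at 12,000 x g, 4°C, 20 min. Extract (25 µg/ml final) was preincubated with 0.1 or 10 µM inhibitor in 50 mM Tris-Cl pH 8.0, with or without 1 mM CoCl2, for 15 min at 37°C. Leu-AMC or Ala-AMC (10 µM final) was added. AMC release was read over 30 min (ex 370/em 440 nm).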

[3] = target: T1, Leucine aminopeptidase (Plasmodium falciparum 3D7); experiment: Inhibition of leucyl aminopeptidase activity in Plasmodium falciparum 3D7 at 0.1 uM using Leu-AMC as a substrate by spectrophotometer; summary of the method: as §2
[4] = tested on: Plasmodium falciparum; experiment: Inhibition of alanyl aminopeptidase activity in Plasmodium falciparum 3D7 at 10 uM using Ala-AMC as a substrate by spectrophotometer; summary of the method: as §2
[5] = tested on: Plasmodium falciparum; experiment: Inhibition of alanyl aminopeptidase activity in Plasmodium falciparum 3D7 at 0.1 uM using Ala-AMC as a substrate by spectrophotometer; summary of the method: as §2
[6] = target: T1, Leucine aminopeptidase (Plasmodium falciparum 3D7); experiment: Inhibition of leucyl aminopeptidase activity in Plasmodium falciparum 3D7 at 10 uM using Leu-AMC as a substrate by spectrophotometer in presence of 1 mM CoCl2
[7] = target: T1, Leucine aminopeptidase (Plasmodium falciparum 3D7); experiment: Inhibition of leucyl aminopeptidase activity in Plasmodium falciparum 3D7 at 0.1 uM using Leu-AMC as a substrate by spectrophotometer in presence of 1 mM CoCl2
[8] = Inhibition of porcine kidney leucyl aminopeptidase; design: species or system Sus scrofa
[9] = target: T2, Aminopeptidase N (Sus scrofa, UniProt P15145); experiment: Inhibition of pig kidney microsomal aminopeptidase N
T2 sequence (P15145 whole entry): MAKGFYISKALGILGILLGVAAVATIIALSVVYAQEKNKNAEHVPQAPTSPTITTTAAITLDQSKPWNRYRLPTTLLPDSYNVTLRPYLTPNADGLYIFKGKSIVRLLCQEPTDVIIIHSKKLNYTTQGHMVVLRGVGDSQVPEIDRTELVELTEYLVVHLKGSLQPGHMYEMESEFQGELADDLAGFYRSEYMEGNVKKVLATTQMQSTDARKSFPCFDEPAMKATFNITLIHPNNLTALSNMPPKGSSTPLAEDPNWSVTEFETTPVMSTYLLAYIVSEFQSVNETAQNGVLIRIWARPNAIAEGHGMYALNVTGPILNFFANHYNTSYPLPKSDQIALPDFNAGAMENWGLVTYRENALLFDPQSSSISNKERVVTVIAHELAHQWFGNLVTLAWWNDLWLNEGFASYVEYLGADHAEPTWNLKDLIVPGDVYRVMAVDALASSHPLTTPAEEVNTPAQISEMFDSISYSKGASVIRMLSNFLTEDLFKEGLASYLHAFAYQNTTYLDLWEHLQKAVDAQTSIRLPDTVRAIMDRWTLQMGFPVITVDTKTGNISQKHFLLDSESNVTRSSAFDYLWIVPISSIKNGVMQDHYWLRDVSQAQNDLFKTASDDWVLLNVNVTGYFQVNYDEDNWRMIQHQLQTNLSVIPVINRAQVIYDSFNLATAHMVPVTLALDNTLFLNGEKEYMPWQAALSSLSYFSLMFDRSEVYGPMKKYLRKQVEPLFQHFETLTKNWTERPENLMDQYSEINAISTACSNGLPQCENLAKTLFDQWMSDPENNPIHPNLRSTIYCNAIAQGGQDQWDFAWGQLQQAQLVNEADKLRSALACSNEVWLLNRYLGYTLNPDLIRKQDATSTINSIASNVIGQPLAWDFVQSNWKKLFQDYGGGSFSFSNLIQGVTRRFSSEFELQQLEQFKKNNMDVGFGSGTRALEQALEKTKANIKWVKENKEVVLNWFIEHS

[10] = tested on: Plasmodium falciparum; experiment: Antimalarial activity against Plasmodium falciparum 3D7 infected in O-positive human erythrocytes assessed as growth inhibition by LDH assay; assay type: functional; summary of the method: as §1
[11] = target: T1, Leucine aminopeptidase (Plasmodium falciparum 3D7); experiment: Inhibition of leucyl aminopeptidase activity in Plasmodium falciparum 3D7 harboring tPfAP-M17 gene at 0.1 uM using Leu-AMC as a substrate by spectrophotometer in presence of 1 mM CoCl2

| SMILES | pIC50 [1] | inhibition [2] [%] | inhibition (INH) [10] [%] | further results |
| --- | --- | --- | --- | --- |
| CC(CCNC(=O)C(N)Cc1ccccc1)P(=O)(O)O (stereo unspecified) | 3.87 | 4 | – | inhibition [3]: 0%; inhibition at 10 µM [4]: 0%; inhibition at 0.1 µM [5]: 0%; inhibition [6]: 0%; inhibition [7]: 1% |
| N[C@@H](C1CCCCC1)P(=O)(O)O | 4.27 | 12 | – | inhibition [3]: 0%; inhibition at 10 µM [4]: 8%; inhibition at 0.1 µM [5]: 2%; pKi [8]: 5.10; pKi [9]: 3.79; inhibition [6]: 67%; inhibition [7]: 50% |
| NC(c1ccc2ccccc2c1)C(O)P(=O)(O)O (stereo unspecified) | < 3.89 | 17 | 11 | – |
| CCC(CC)[C@H](N)P(=O)(O)O | < 3.59 | 10 | 15 | – |
| CC(C)C[C@H](N)[C@@H](N)P(=O)(O)O | < 3.59 | 6 | 14 | – |
| Cl.NC(Cc1ccccc1)C(=O)NCCC(O)P(=O)(O)O (stereo unspecified) | < 3.59 | 9 | 10 | – |
| CC(C)C(NC(=O)C(N)Cc1ccccc1)P(=O)(O)O (stereo unspecified) | < 3.59 | 12 | 7 | – |
| N[C@H](C1CCCCC1)P(=O)(O)O | < 3.59 | 8 | 7 | pKi [8]: 5.16; pKi [9]: < 2.70 |
| CCC(C)C(N)C(O)P(=O)(O)O (stereo unspecified) | < 3.59 | 5 | 1 | – |
| CCC(CC)[C@@H](N)P(=O)(O)O | < 3.59 | 6 | 0 | – |
| NC(c1ccccc1)C(O)P(=O)(O)O (stereo unspecified) | < 3.59 | 5 | 0 | – |
| CC(C)C[C@@H](N)P(=O)(O)O | < 3.59 | 2 | 1 | pKi [9]: 4.28 |
| NC(CCc1ccccc1)P(=O)(O)O (racemic) | 4.66 | 93 | – | inhibition [3]: 15%; inhibition at 10 µM [4]: 95%; inhibition at 0.1 µM [5]: 15%; pKi [8]: 6.85; inhibition [6]: 92%; inhibition [7]: 41%; inhibition [11]: 27% |
| NC(CCc1ccccc1)P(=O)(O)Oc1ccccc1 (racemic) | 4.60 | 90 | – | inhibition [3]: 8%; inhibition at 10 µM [4]: 92%; inhibition at 0.1 µM [5]: 12%; inhibition [6]: 73%; inhibition [7]: 19% |
| COc1ccc(C(N)P(=O)(O)O)cc1O (racemic) | 4.19 | 39 | – | inhibition [3]: 5%; inhibition at 10 µM [4]: 43%; inhibition at 0.1 µM [5]: 0%; inhibition [6]: 71%; inhibition [7]: 46% |
| NC(CC1CCCCC1)P(=O)(O)O (racemic) | 3.92 | 27 | – | inhibition [3]: 3%; inhibition at 10 µM [4]: 20%; inhibition at 0.1 µM [5]: 0%; pKi [8]: 6.12; pKi [9]: 4.26; inhibition [6]: 69%; inhibition [7]: 21% |
| COc1ccc(C(N)P(=O)(O)O)cc1OC (racemic) | 4.28 | 71 | – | inhibition [3]: 6%; inhibition at 10 µM [4]: 76%; inhibition at 0.1 µM [5]: 0%; inhibition [6]: 70%; inhibition [7]: 20% |
| COc1ccc(C(N)P(=O)(O)O)cc1 (racemic) | 4.24 | 43 | – | inhibition [3]: 2%; inhibition at 10 µM [4]: 52%; inhibition at 0.1 µM [5]: 2%; inhibition [6]: 73%; inhibition [7]: 38% |
| NC(c1cccc(O)c1)P(=O)(O)O (racemic) | < 3.59 | 6 | 34 | – |
| NC(CC1CCCC1)P(=O)(O)O (racemic) | < 3.59 | 37 | 17 | – |

| SMILES | pIC50 [1] | inhibition [2] [%] | inhibition (INH) [10] [%] | further results |
| --- | --- | --- | --- | --- |
| NC(c1ccc(O)cc1)P(=O)(O)O (racemic) | < 3.59 | 8 | 14 | – |
| NC(C1CCC1)P(=O)(O)O (racemic) | < 3.59 | 6 | 8 | – |
| NC(c1ccc(O)c(O)c1)P(=O)(O)O (racemic) | < 3.59 | 7 | 5 | – |
| NC(Cc1ccc(O)cc1)P(=O)(O)O (racemic) | < 3.59 | 8 | 1 | – |
| NC(C1CC1)P(=O)(O)O (racemic) | < 3.59 | 6 | 0 | – |
| CCC(C)C(N)P(=O)(O)O (stereo in doubt; D28) [listing 1 of 2 here] | < 3.59 | – | 22 | – |
| CCC(C)C(N)P(=O)(O)O (stereo in doubt; D28) [listing 2 of 2 here] | – | 9 | – | – |
| CCC(C)C(N)P(=O)(O)O (stereo in doubt; D29) [listing 1 of 2 here] | – | – | 0 | – |
| CCC(C)C(N)P(=O)(O)O (stereo in doubt; D29) [listing 2 of 2 here] | – | 9 | – | – |
| CCCC(C)C(N)P(=O)(O)O (stereo in doubt; D30) [listing 1 of 2 here] | < 3.59 | – | 14 | – |
| CCCC(C)C(N)P(=O)(O)O (stereo in doubt; D30) [listing 2 of 2 here] | – | 11 | – | – |
| CCCC(C)C(N)P(=O)(O)O (stereo in doubt; D31) [listing 1 of 2 here] | – | – | 2 | – |
| CCCC(C)C(N)P(=O)(O)O (stereo in doubt; D31) [listing 2 of 2 here] | – | 3 | – | – |
| CCCCC(CC)C(N)P(=O)(O)O (stereo in doubt; D32) [listing 1 of 2 here] | – | – | 0 | – |
| CCCCC(CC)C(N)P(=O)(O)O (stereo in doubt; D32) [listing 2 of 2 here] | – | 1 | – | – |
| CCCCC(CC)C(N)P(=O)(O)O (stereo in doubt; D33) [listing 1 of 2 here] | < 3.59 | – | 17 | – |
| CCCCC(CC)C(N)P(=O)(O)O (stereo in doubt; D33) [listing 2 of 2 here] | – | 11 | – | – |
| CC(C)C[C@H](N)P(=O)(O)O [LEUCINE PHOSPHONIC ACID] | < 3.89 | 15 | 30 | inhibition [3]: 0%; inhibition at 10 µM [4]: 24%; inhibition at 0.1 µM [5]: 0%; inhibition [6]: 52%; inhibition [7]: 9% |
| CC(C)C[C@H](NC(=O)[C@@H](O)[C@H](N)Cc1ccccc1)C(=O)O [UBENIMEX] | – | 98 | – | inhibition [3]: 33%; inhibition at 10 µM [4]: 97%; inhibition at 0.1 µM [5]: 29%; inhibition [6]: 93%; inhibition [7]: 6%; inhibition [11]: 47% |
